Common to all, as to assay type: functional
In test [1] the target is T1, Guanine nucleotide-binding protein G(i) subunit alpha-1 (Homo sapiens, UniProt P63096). In words: Concentration required to stimulate binding of [35S]GTP-gamma-S, with G alpha i1. In outline:
(§1)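 His-tagged recombinant Gαi subunits were expressed in E. coli BL21/DE3 and purified by IMAC. 3 pmol of subunit, native or in lipid vesicles, was incubated 30 min at 30 °C with 0.1 μM [35S]GTPγS in 50 mM Hepes-NaOH, 1 mM EDTA, 1 mM DTT and 100 μM MgSO4. The reaction was stopped with ice-cold buffer and filtered on cellulose nitrate. EC50 came from 1×10^-7 to 1×10^-4 M (eight concentrations).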
A general note: Binding of GTPγS marks nucleotide exchange on a G protein.

Test [2] addresses T2, Guanine nucleotide-binding protein G(i) subunit alpha-3 (Homo sapiens, UniProt P08754). Briefly: Concentration required to stimulate binding of [35S]GTP-gamma-S, with G alpha i3. The method, boiled down: as §1
The target in test [3] is T3, Guanine nucleotide-binding protein G(o) subunit alpha (Homo sapiens, UniProt P09471). Briefly: Concentration required to stimulate binding of [35S]GTP-gamma-S, with G alpha o1. The method, boiled down:
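Gαo: His-tagged recombinant subunit from E. coli BL21/DE3, IMAC-purified. 3 pmol, native or vesicle-reconstituted, incubated 30 min at 20 °C with 0.1 μM [35S]GTPγS in Hepes-NaOH/EDTA/DTT/100 μM MgSO4 mix. The reaction was stopped with ice-cold Tris/MgCl2/NaCl buffer, filtered on cellulose nitrate and washed. EC50 was derived from eight concentrations spanning 1×10^-7 to 1×10^-4 M.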
Target sequence in this assay (P09471 whole entry): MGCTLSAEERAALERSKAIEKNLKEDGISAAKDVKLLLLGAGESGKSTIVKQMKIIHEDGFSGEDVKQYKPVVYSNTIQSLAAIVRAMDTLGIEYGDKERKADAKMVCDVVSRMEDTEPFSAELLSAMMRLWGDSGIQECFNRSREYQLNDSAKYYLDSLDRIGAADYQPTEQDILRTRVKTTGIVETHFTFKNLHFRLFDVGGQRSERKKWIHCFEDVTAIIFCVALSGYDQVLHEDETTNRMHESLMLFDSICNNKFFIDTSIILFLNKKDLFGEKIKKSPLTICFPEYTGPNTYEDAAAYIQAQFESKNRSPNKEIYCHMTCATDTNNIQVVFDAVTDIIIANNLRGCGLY

The target of test [4] is T1, Guanine nucleotide-binding protein G(i) subunit alpha-1. Briefly: Percent stimulation of [35S]GTP-gamma-S, binding to G alpha i1 at 5E-5 M of basal for 30 minutes. The method, boiled down: (§2)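 Recombinant His-tagged Gαi subunit (3 pmol, native or in lipid vesicles) was incubated with compound at 5×10^-5 M and 0.1 μM [35S]GTPγS, 30 min at 30 °C, in 50 mM Hepes-NaOH, 1 mM EDTA, 1 mM DTT, 100 μM MgSO4. Filter-bound GTPγS after ice-cold stop and cellulose-nitrate filtration is expressed as percent of basal.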

For test [5], the target named is T2, Guanine nucleotide-binding protein G(i) subunit alpha-3. Briefly: Percent stimulation of [35S]GTP-gamma-S, binding to G alpha i3 at 5E-5 M of basal for 30 minutes. The method, boiled down: as §2
Test [6] deals with T3, Guanine nucleotide-binding protein G(o) subunit alpha. Briefly: Percent stimulation of [35S]GTP-gamma-S, binding to G alpha o1 at 5E-5 M of basal for 30 minutes. In outline:
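With Gαo (3 pmol recombinant His-tagged subunit, native or vesicle-reconstituted), binding of 0.1 μM [35S]GTPγS was measured during 30 min at 20 °C with compound at 5×10^-5 M, in Hepes-NaOH buffer with EDTA, DTT and 100 μM MgSO4. Samples were filtered on cellulose nitrate, and the value is percent of basal binding.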
Target sequence in this assay (P09471 2-354 limits assumed): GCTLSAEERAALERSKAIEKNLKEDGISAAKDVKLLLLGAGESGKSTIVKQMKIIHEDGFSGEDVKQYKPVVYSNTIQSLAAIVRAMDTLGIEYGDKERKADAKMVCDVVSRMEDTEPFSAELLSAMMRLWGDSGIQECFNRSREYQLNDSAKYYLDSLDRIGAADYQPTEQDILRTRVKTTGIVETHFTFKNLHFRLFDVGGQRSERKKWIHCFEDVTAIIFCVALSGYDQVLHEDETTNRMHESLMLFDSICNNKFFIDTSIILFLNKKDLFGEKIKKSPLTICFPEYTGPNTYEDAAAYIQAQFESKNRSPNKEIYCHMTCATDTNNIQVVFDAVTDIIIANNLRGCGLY

Molecules are shown by their SMILES.

T2 sequence (P08754 whole entry): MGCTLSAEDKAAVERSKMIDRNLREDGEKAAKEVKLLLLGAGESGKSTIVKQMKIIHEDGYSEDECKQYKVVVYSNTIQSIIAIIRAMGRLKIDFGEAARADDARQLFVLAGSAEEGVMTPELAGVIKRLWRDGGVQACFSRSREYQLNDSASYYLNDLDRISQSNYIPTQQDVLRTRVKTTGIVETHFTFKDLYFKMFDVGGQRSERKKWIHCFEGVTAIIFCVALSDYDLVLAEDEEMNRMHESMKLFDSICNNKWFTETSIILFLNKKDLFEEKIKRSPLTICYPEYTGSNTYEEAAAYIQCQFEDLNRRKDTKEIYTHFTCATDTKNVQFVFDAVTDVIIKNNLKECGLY
T1 sequence (P63096 whole entry): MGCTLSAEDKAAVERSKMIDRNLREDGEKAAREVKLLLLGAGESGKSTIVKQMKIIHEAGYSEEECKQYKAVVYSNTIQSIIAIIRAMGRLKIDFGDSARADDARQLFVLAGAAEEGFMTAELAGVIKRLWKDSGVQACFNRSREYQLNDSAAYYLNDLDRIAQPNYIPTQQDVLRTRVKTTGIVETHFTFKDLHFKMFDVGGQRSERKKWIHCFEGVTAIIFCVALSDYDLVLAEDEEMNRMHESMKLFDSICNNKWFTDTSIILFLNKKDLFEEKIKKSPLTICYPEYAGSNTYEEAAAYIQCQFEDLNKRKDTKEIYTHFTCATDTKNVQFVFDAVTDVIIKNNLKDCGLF

A word on the EC50: it is the concentration giving half of the maximal effect. A lower EC50 goes with an effect from little substance. As to `CCCCCCCCCCCCCCCCC(=O)N1CCC(C2CCNCC2)CC1`, the concentration for a half-maximal effect (EC50) in test [1] amounted to 25.4 µM; in test [2], 24.4 µM; in test [3], 22.6 µM. Also, the Stimulation in test [4] turned out to be 612%; in test [5], 424%; in test [6] it was 920%.

In the case of `CCCCCCCCCCCCCCC(=O)N1CCC(N)CC1`, the figures for the EC50 in test [1], in test [2] and in test [3] were 25.5 µM, 25.1 µM and 25.8 µM, respectively. The Stimulation in test [4] came out at 1050%; in test [5] it was 1070%; in test [6] it was 1280%.

On to `CCCCCCCCCCCCCCCN1CCC(NC2CCNCC2)CC1`, for which the EC50 stood at 32.4 µM in test [1], 14.4 µM in test [2] and 13.5 µM in test [3]. The Stimulation in test [4] is 1540%; in test [5] it was 2280%; in test [6], 3040%.

On to `CCCCCCCCCCCCCCCN1CCC(C2CCN(C)CC2)CC1`, for which the Stimulation in test [4] is 97%; in test [5], 80%; in test [6], 93%.

In the case of `COc1ccccc1CN1CCC(C2CCNCC2)CC1`, the EC50 in test [2] was found to be 38.8 µM. Further, the Stimulation in test [4] amounted to 60%; in test [5], 391%; in test [6] it was 129%.

For the compound `CCCCCCCCCCCCCCCNC(=O)C1CCN(CCN)CC1`, the concentration giving a half-maximal response (EC50) in test [1] came out at 18.4 µM; in test [2], 19 µM; in test [3] it was 16.9 µM. In addition, the Stimulation in test [4] came out at 2630%; in test [5], 2720%; in test [6] it was 3350%.

In the case of `CCCCCCCCCCCCCCCCCN1CCC(C2CCN(C)CC2)CC1`, the Stimulation in test [4] was found to be 81%; in test [5] it was 97%; in test [6], 99%.

In the case of `CCCCCCCCCCCCCCCN1CCC(CCC2CCNCC2)CC1`, the EC50 in test [1] came to 451 µM; in test [2], 8050 µM; in test [3] it was 10.5 µM. Moreover, the Stimulation worked out at 2460% in test [4], 2400% in test [5] and 5010% in test [6].

In the case of `CCCCCCCCCCCCCN1CCC(C2CCN(C)CC2)CC1`, the concentration for a half-maximal effect (EC50) in test [1] was 18.7 µM; in test [2], 18.9 µM; in test [3], 19.3 µM. Further, the Stimulation in test [4] amounted to 704%; in test [5] it was 435%; in test [6] it was 420%.

Consider `CCCCCCCCCCCCCCCNCC1CCNCC1`, for which the EC50 in test [1] was 10.6 µM; in test [2], 11.4 µM; in test [3], 12.4 µM. The results for the Stimulation in test [4], in test [5] and in test [6] were 2460%, 1930% and 4160%, respectively.

With `CCCCCCCCCCCCCCCN1CCC(C2CCNCC2)CC1`, the values for the EC50 in test [1], in test [2] and in test [3] were 19.1 µM, 18.7 µM and 6.2 µM, respectively. Also, the Stimulation in test [4] amounted to 1510%; in test [5], 1640%; in test [6], 1810%.

With `CCCCCCCCCCCCCCCNCC1CCN(CCN)CC1`, the EC50 in test [1] worked out at 17.8 µM; in test [2], 23 µM; in test [3], 24.3 µM. The results for the Stimulation in test [4], in test [5] and in test [6] were 825%, 815% and 942%, respectively.

As to `CCCCCCCCCCCCC(=O)N1CCC(C2CCNCC2)CC1`, the figures for the EC50 in test [1], in test [2] and in test [3] were 17.6 µM, 12.1 µM and 18.1 µM, respectively. Further, the results for the Stimulation in test [4], in test [5] and in test [6] were 950%, 1180% and 1500%, respectively.

Consider `CCCCCCCCCCCCCCC(=O)N1CCC(CCC2CCNCC2)CC1`, for which the EC50 in test [1] turned out to be 6.6 µM; in test [2], 6.3 µM; in test [3], 6.1 µM. Further, the values for the Stimulation in test [4], in test [5] and in test [6] were 845%, 1090% and 724%, respectively.

Turning to `CCCCCCCCCCCCCCC(=O)NC1CCNCC1`, the values for the EC50 in test [1], in test [2] and in test [3] were 50.2 µM, 34.3 µM and 22.7 µM, respectively. The Stimulation was 1270% in test [4], 1290% in test [5] and 1370% in test [6].

Consider `CCCCCCCCCCCCCCCN1CCC(CCC2CCN(C)CC2)CC1`, for which the figures for the Stimulation in test [4], in test [5] and in test [6] were 86%, 102% and 132%, respectively.

With `CCCCCCCCCCCCCCCNC(=O)C1CCN(CCNC=O)CC1`, the EC50 in test [1] amounted to 8.6 µM; in test [2] it was 9.3 µM; in test [3] it was 5.5 µM. Further, the Stimulation was found to be 3290% in test [4], 3240% in test [5] and 3600% in test [6].

Regarding `CCCCCCCCCCCCCCC(=O)N1CCC(C2CCN(C)CC2)CC1`, the EC50 in test [1] turned out to be 6 µM; in test [2], 17.9 µM; in test [3], 34.9 µM. The Stimulation in test [4] was found to be 392%; in test [5], 265%; in test [6], 531%.

With `CCCCCCCCCCCCCCCN1CCN(N)CC1`, the EC50 in test [1] was 6.5 µM; in test [2], 6.5 µM; in test [3], 3.7 µM. In addition, the results for the Stimulation in test [4], in test [5] and in test [6] were 2330%, 2820% and 2870%, respectively.

On to `CCCCCCCCCCCCCCC(=O)N1CCC(CCC2CCN(C)CC2)CC1`, for which the EC50 was found to be 20.1 µM in test [1], 6.1 µM in test [2] and 12.5 µM in test [3]. For the same compound, the Stimulation in test [4] was determined as 577%; in test [5] it was 815%; in test [6], 742%.

As for `CCCCCCCCCCCCCCCCC(=O)N1CCC(C2CCN(C)CC2)CC1`, the figures for the EC50 in test [1], in test [2] and in test [3] were 23 µM, 23.3 µM and 21.4 µM, respectively. For the same compound, the Stimulation in test [4] stood at 232%; in test [5] it was 181%; in test [6] it was 472%.

In the case of `CCCCCCCCCCCCCCC(=O)N1CCC(C2CCNCC2)CC1`, the EC50 in test [1] came out at 8.6 µM; in test [2], 9.3 µM; in test [3], 5.6 µM. For the same compound, the Stimulation was 1540% in test [4], 1560% in test [5] and 2390% in test [6].

In the case of `CCCCCCCCCCCCNC(=O)C(N)CCCCN` (stereo not drawn), the EC50 in test [1] is 47.9 µM; in test [2] it was 43.9 µM; in test [3] it was 28.8 µM. Also, the Stimulation in test [4] came to 900%; in test [5], 1030%; in test [6], 2510%.

In the case of `CCCCCCCCCCCCCCCNC(=O)C1CCNCC1`, the EC50 in test [1] is 6.4 µM; in test [2] it was 5.9 µM; in test [3] it was 8.2 µM. Besides, the Stimulation turned out to be 973% in test [4], 986% in test [5] and 2270% in test [6].

Turning to `CCCCCCCCCCCCCCC(=O)N1CCN(N)CC1`, the EC50 in test [1] is 28.6 µM; in test [2] it was 24.6 µM; in test [3] it was 374 µM. In addition, the Stimulation came to 173% in test [4], 211% in test [5] and 194% in test [6].

In the case of `CCCCCCCCCCCCCNC1CCNCC1`, the EC50 came to 36.4 µM in test [1], 18.8 µM in test [2] and 25.5 µM in test [3]. The figures for the Stimulation in test [4], in test [5] and in test [6] were 1480%, 2000% and 2350%, respectively.

With `CCCCCCCCCCCCCCCCCN1CCC(C2CCNCC2)CC1`, the EC50 in test [1] was found to be 35.7 µM; in test [2], 41.5 µM; in test [3] it was 13.4 µM. Moreover, the values for the Stimulation in test [4], in test [5] and in test [6] were 5690%, 5660% and 3480%, respectively.

Turning to `CCCCCCCCCCCCCCCNC1CCNCC1`, the concentration for a half-maximal effect (EC50) in test [1] is 11.8 µM; in test [2], 11.2 µM; in test [3], 13.3 µM. For the same compound, the figures for the Stimulation in test [4], in test [5] and in test [6] were 3370%, 3440% and 3830%, respectively.

In the case of `CCCCCCCCCCCCCCCN1CCC(N)CC1`, the EC50 in test [1] worked out at 22.1 µM; in test [2] it was 27.6 µM; in test [3], 23 µM. The Stimulation in test [4] was 3350%; in test [5] it was 3780%; in test [6], 6890%.

In the case of `CCCCCCCCCCCCCCC[N+]1(C)CCC(C2CCNCC2)CC1` (stereo not drawn), the EC50 in test [1] came out at 14.7 µM; in test [2], 16 µM; in test [3], 10.1 µM. Besides, the Stimulation was determined as 1580% in test [4], 1630% in test [5] and 2090% in test [6].

In the case of `CCCCCCCCCCCCCCC(=O)NN1CCNCC1`, the EC50 in test [1] is 38.5 µM; in test [2] it was 24.9 µM; in test [3], 23.4 µM. Also, the Stimulation in test [4] was found to be 2320%; in test [5], 3690%; in test [6], 4640%.

For `CCCCCCCCCCCCC(=O)N1CCC(C2CCN(C)CC2)CC1`, the Stimulation is 84% in test [4], 75% in test [5] and 126% in test [6].

The values are drawn from ChEMBL document CHEMBL1140445, “Design, synthesis, and preliminary pharmacological evaluation of a set of small molecules that directly activate gi proteins” (J Med Chem, 2005).
